Test results reported in article PMC10356740 (Journal of sleep research, 2023).
Where two headings read alike, the source gives them in different places.

Tests used:
[1] = format: in vivo; conditions: mouse, sc, 10 mg/kg
How it was run: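 Dosing was 10 mg/kg, s.c. or i.p. by compound, with sparse sampling of plasma and brain. Total drug measured by LC-MS/MS was multiplied by fraction unbound to give free concentrations. Fraction unbound came from 5 μM compound incubated in mouse plasma or brain homogenate by rapid equilibrium dialysis. Parameters were derived by noncompartmental analysis, with terminal half-life by best fit.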

[2] = Fraction unbound by rapid equilibrium dialysis; format: in vitro ADME; conditions: mouse
[3] = system: narcoleptic male orexin/tTA; TetO-DTA mice; test: EEG/EMG sleep/wake and cataplexy scoring after dosing before dark onset; format: in vivo, mouse
How it was run: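 Crossover in telemetered male DTA mice (n = 7) given 1, 3 or 10 mg/kg s.c. or i.p., or the matching vehicle, 15 min before ZT12, ≥3 d between doses. EEG/EMG were scored for 6 h as hourly and cumulative time per state and as bouts. NREM latency ran from dosing to the first 6 consecutive NREM epochs; REM latency to the first 3 REM epochs. Analysis used 1-way ANOVA or 2-way RM ANOVA (treatment × time), with Holm-Sidak vs vehicle.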

[4] = system: narcoleptic male orexin/tTA; TetO-DTA mice; test: EEG spectral power analysis; format: in vivo, mouse
How it was run: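 Male orexin/tTA;TetO-DTA mice (n = 7) with subcutaneous EEG/EMG telemeters received vehicle or 1, 3 or 10 mg/kg (s.c. or i.p. by compound, 10 mL/kg) 15 min before light offset at ZT12. Design was repeated measures in balanced order, ≥3 d apart. Normalized EEG spectra were taken in 0.122 Hz bins and bands: delta 0.5–4, theta 4–9, alpha 9–12, beta 12–30, low gamma 30–60, high gamma 60–100 Hz. Each state needed ≥3 animals. Analysis was 2-way RM ANOVA with Holm-Sidak.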

[5] = system: narcoleptic male orexin/tTA; TetO-DTA mice; test: Gross motor activity, running wheel activity and subcutaneous temperature; format: in vivo, mouse
How it was run: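 Gross motor activity came from the implanted subcutaneous telemeter, alongside home-cage running-wheel activity and bouts and subcutaneous temperature, analysed per ZT hour after dosing. Male DTA mice (n = 7), adapted ≥2 weeks to wheels, handling and dosing, received vehicle or 1, 3 or 10 mg/kg s.c. or i.p. 15 min before ZT12 in repeated-measures order. Analysis was 2-way RM ANOVA (treatment × time) with Holm-Sidak.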

[6] = system: healthy sleep-deprived adults; conditions: Phase 1; ref Evans et al., 2019; cited from earlier work
wild-type mice [7] = conditions: subcutaneous; ref Yukitake et al., 2019; cited from earlier work
[8] = system: narcoleptic OX2R knockout (KO) mice; conditions: subcutaneous; ref Yukitake et al., 2019; cited from earlier work
OX2R = conditions: read-out: EC50 on OX2R; ref Kimura et al., 2019; cited from earlier work
OX1R = conditions: OX2R over OX1R; ref Kimura et al., 2019; cited from earlier work
wild-type mice [9] = conditions: oral, 5h into the light period, normal sleep phase; ref Ishikawa et al., 2019; cited from earlier work
Hcrt-neuron ablated mice = conditions: ref Kimura et al., 2019; cited from earlier work
orexin/ataxin-3 mice = conditions: chronic dosing for up to 14 days; ref Ishikawa et al., 2020; cited from earlier work
[10] = Phase 2; led Takeda to suspend dosing; cited from earlier work
[11] = first hour, all doses 1–10 mg/kg s.c.
[12] = first post-dosing hour (ZT13), all doses s.c.
[13] = first post-dosing hour, all doses s.c.
[14] = second post-dosing hour, 10 mg/kg s.c.

COC(=O)N1CCC[C@H](NS(C)(=O)=O)[C@@H]1CO[C@H]1CC[C@@H](c2ccccc2)CC1 [TAK-925, Methyl (2R,3S)-3-[(methylsulfonyl)amino]-2-{[(cis-4-phenylcyclohexyl)oxy]methyl}piperidine-1-carboxylate]
Cmax ([1]; brain): 20 ng/g
Tmax ([1]; brain): 10 min
half-life ([1]; brain): 53 min
AUC(0-t) ([1]; plasma): 335 ng·h/mL
Cmax ([1]; plasma): 160 ng/mL
Tmax ([1]; plasma): 10 min
half-life ([1]; plasma): 36 min
fraction unbound at 5 μM ([2]; mouse brain homogenate): 0.077
fraction unbound at 5 μM ([2]; mouse plasma): 0.107
Duration of the reduction of Wake bouts ([3]; 10 mg/kg s.c.): up to 3 h
Cumulative time in Cataplexy ([3]; 10 mg/kg s.c., p = 1.74 × 10^−4): suppression of Cataplexy
Latency to NREM sleep ([3]; 1, 3 and 10 mg/kg s.c., vs vehicle): delayed NREM sleep onset
Effects on arousal states (Wake, NREM, REM) across the 6-h recording ([3]; 1–10 mg/kg s.c.): transitory
NREM bout duration, post hoc test per dose ([3]; 1–10 mg/kg s.c.): did not identify any specific dose
REM bout duration, post hoc test per dose ([3]; 1–10 mg/kg s.c.): did not identify any specific dose
Latency to REM sleep ([3]; all doses (1, 3, 10 mg/kg s.c.), vs vehicle): delayed REM sleep
Wake bout duration, treatment effect ([3]; all doses s.c., 6-h recording): significant treatment effects
REM/NREM ratio ([3]; entire 6-h recording, s.c.): unchanged
Hourly amount of Cataplexy [3, 11]: eliminated
Hourly amount of NREM sleep [3, 11]: eliminated
Hourly amount of REM sleep [3, 11]: eliminated
Hourly amount of Wake [3, 11]: caused continuous wakefulness
Wake bout duration [3, 12]: increased Wake bout duration
Number of bouts of Cataplexy [3, 13]: reduced the number of bouts
Number of bouts of NREM [3, 13]: reduced the number of bouts
Number of bouts of REM [3, 13]: reduced the number of bouts
Number of bouts of Wake [3, 13]: reduced the number of bouts
Number of Cataplexy bouts ([3]; first two hours, all doses s.c.): reduced the number of Cataplexy bouts
Compensatory NREM sleep after increased wakefulness ([3]; hours after the first post-dosing hour, s.c.): no compensatory increase in NREM sleep
Number of Wake bouts across the entire 6-h recording ([3]; only 10 mg/kg s.c., p = 0.013): reduced the number of Wake bouts
Percent time in Cataplexy across the 6-h recording ([3]; only the highest dose (10 mg/kg s.c.)): reduced Cataplexy across the entire 6-h recording period
REM sleep rebound after early suppression ([3]; s.c., ZT16, 4 hours post-treatment): rebound that reached significance at ZT16
Cumulative time in REM sleep ([3]; s.c., first two hours after dosing, followed by a later rebound): significant suppression of REM sleep
Increase of Wake bout duration ([3]; second post-dosing hour (ZT14), highest dose s.c.): continued into the second post-dosing hour
Hourly amount of Cataplexy [3, 14]: reduction of Cataplexy continued into the second post-dosing hour
High gamma EEG power during Wake across the entire recording period ([4]; 10 mg/kg s.c., p = 0.02): significantly increased high gamma
Waking EEG high gamma power ([4]; ZT13, 1 mg/kg s.c.): significantly increased high gamma power
Waking EEG spectral power in alpha, low gamma and high gamma ([4]; ZT13, 3 and 10 mg/kg s.c.): significantly increased spectral power in all three bandwidths
NREM EEG delta power ([4]; ZT14, 1 mg/kg s.c.): increased NREM delta
NREM EEG spectral power ([4]; ZT14, 10 mg/kg s.c.): increased spectral power during ZT14 for all EEG bands except for low gamma
Waking EEG high gamma power, persistence of effect [4, 14]: continued into the second post-dosing hour
Number of running bouts ([5]; ZT13, all doses s.c.): more running bouts
Running wheel activity ([5]; ZT17, 10 mg/kg s.c.): Reduced running wheel activity
Gross motor activity ([5]; ZT17, highest dose s.c.): reduced gross motor activity
Running wheel activity ([5]; ZT18, 10 mg/kg s.c.): increase at ZT18
Running wheel activity ([5]; first post-dosing hour (ZT13), 1 mg/kg s.c.): significantly increased running wheel activity
Gross motor activity [5, 12]: significantly increased motor activity
Subcutaneous temperature (Tsc) [5, 12]: significantly increased Tsc
Ability to maintain wakefulness [6]: improved individuals’ ability to maintain wakefulness
Tolerability [6]: well-tolerated
Wakefulness (wild-type mice [7]): wake-promoting
Wakefulness [8]: but not in narcoleptic OX2R knockout (KO) mice

CC(C)(O)C(=O)N1CC[C@H](NS(C)(=O)=O)[C@@H]1Cc1cccc(-c2cc(F)cc(F)c2)c1F.CC(C)(O)C(=O)N1CC[C@H](NS(C)(=O)=O)[C@@H]1Cc1cccc(-c2cc(F)cc(F)c2)c1F.O.O.O [TAK-994]
EC50 (OX2R): 19 nM
selectivity against OX1R (OX1R): > 700 fold
Wakefulness (wild-type mice [9]): promoted wakefulness
Cataplectic episodes (Hcrt-neuron ablated mice): suppressing cataplectic episodes
Time spent in wake (Hcrt-neuron ablated mice): increased time spent in wake
Wake maintenance (Hcrt-neuron ablated mice): improved wake maintenance
Sleep rebound (orexin/ataxin-3 mice): without causing a sleep rebound
Wakefulness after chronic dosing (orexin/ataxin-3 mice): wake-promoting effects
Safety [10]: a safety signal emerged
